Results collected from several papers.
Lines come from different studies, so protocols differ.
Effect on: metabolic stability
Species: human
Matrix: liver microsomes

O=[N+]([O-])c1ccc(Nc2ccnc3ccc(-c4ccc(S(=O)(=O)N5CCOCC5)cc4)cc23)cn1  microsomal CLint: 106 µL/min/mg
Cn1cnc(-c2nc3ccccn3c2Nc2ccc(F)cc2)c1  microsomal CLint (3 µM; pH 7.4): 17 µL/min/mg
O=S(=O)(c1ccc(-c2ccc3nccc(Nc4ccncc4)c3c2)cc1)N1CCOCC1  microsomal CLint: 82.4 µL/min/mg
COc1ccc(-c2nc3ccccn3c2N(C)c2ccc(F)cc2)nc1  microsomal CLint (3 µM; pH 7.4): 93 µL/min/mg
Oc1cccc(-c2nc(N3CCC(c4ccccn4)C3)c3ccccc3n2)c1 (stereo not shown)  microsomal CLint: 165 µL/min/mg
CN(c1ccc(F)cc1)c1c(-c2cccc(F)n2)nc2ccccn12  microsomal CLint (3 µM; pH 7.4): 170 µL/min/mg
N#Cc1cccc(-c2nc(N3CCC(c4ccccn4)C3)c3ccccc3n2)c1 (stereo not shown)  microsomal CLint: 261 µL/min/mg
COc1cc2[nH]c(C)c(-c3ccc(C(C)=O)cc3)c(=O)c2cc1Cl  microsomal CLint (1 µM): 11 µL/min/mg
CN1CCN(c2nc(-c3ccccn3)nc3ccccc23)CC1  microsomal CLint: < 1 µL/min/mg
COc1cc2[nH]c(C)c(-c3ccc(N(C)C)nc3)c(=O)c2cc1Cl  microsomal CLint (1 µM): 20 µL/min/mg
c1ccc(-c2nc(N3CCCC3)c3ccccc3n2)nc1  microsomal CLint: 62 µL/min/mg
COc1ccn2c(Nc3ccccc3F)c(-c3ccncn3)nc2c1  microsomal CLint (3 µM; pH 7.4): 120 µL/min/mg
COc1cc2[nH]c(C)c(-c3ccc(N(C)C)cc3)c(=O)c2cc1Cl  microsomal CLint (1 µM): 15 µL/min/mg
